The nature of data set [1]: Oral bioavailability in mouse (nude) (dose of 25 mg/kg). In kind it is ADME, organism-based. To be noted: in vivo. The method, boiled down: (§1)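 Serum pharmacokinetics in nude mice or cynomolgus monkeys after oral (po) or iv dosing. Compounds were given as hydrochloride salts in 20% HPβCD unless otherwise noted. Other formulations were the hydrochloride salt in saline, the micronized free base in 20% HPβCD or corn oil (po) with saline for iv, or the hydrochloride salt in 0.4% methyl cellulose (po).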

Data set [2] is described as follows: In vivo antitumor efficacy expressed as maximum plasma concentration after a peroral dose of 10 mg/kg in cynomolgus monkeys. In kind it is ADME, organism-based, Macaca fascicularis. On the set-up: dose 10 mg/kg, route oral. The note with it: cynomolgus monkey, po. In short, it runs like this: as §1
The test system of data set [3] is Mus musculus. Description: (§2) In vivo antitumor efficacy in nude mice 0-24 hr after peroral dose of 25 mg/kg expressed as Area under the curve. In kind it is ADME, organism-based. Set-up: time < 24 hr, dose 25 mg/kg, route oral. To be noted: po, 24 h. In short, it runs like this:
as §1

Data set [4] in a line: as §2. In kind it is ADME, organism-based. Set-up: time < 24 hr, dose 25 mg/kg, route oral. The note with it: nude, mouse, po. The method, boiled down: as §1
Data set [5] has as its target geranylgeranyltransferase type-I (Rattus norvegicus, UniProt P53610+Q04631). As to the kind of experiment: Inhibition of rat Geranylgeranyl transferase (GGPT). In kind it is protein-complex assay.
Data set [6] in a line: In vivo antitumor efficacy in nude mice by injecting a dose of 25 mg/kg iv and serum half-life was determined. The note with it: mouse. In kind it is ADME, organism-based. Set-up: dose 25 mg/kg, route intravenous. In short, it runs like this:
as §1

Data set [7] in a line: (§3) Maximal plasma concentration in nude mice after 25 mg/kg oral dose. In kind it is ADME, organism-based. Set-up: dose 25 mg/kg, route oral. To be noted: mouse. The method, boiled down:
as §1

In data set [8] the test system is Cynomolgus monkey. As to the kind of experiment: In vivo antitumor efficacy after peroral dose of 25 mg/kg in cynomolgus monkeys expressed as duration for which compound was present above IC50. On the set-up: dose 25 mg/kg, route oral. In kind it is ADME, organism-based, Macaca fascicularis. The note with it: po. In short, it runs like this:
as §1

Data set [9] in a line: In vivo antitumor efficacy in cynomolgus monkeys 0-8 hours after peroral dose of 25 mg/kg expressed as Area under the curve. In kind it is ADME, organism-based, Macaca fascicularis. Set-up: time < 8 hr, dose 25 mg/kg, route oral. To be noted: cynomolgus monkey, po. In short, it runs like this:
as §1

Data set [10] concerns Mus musculus. Description: In vivo antitumor efficacy after peroral dose of 25 mg/kg in mice expressed as duration for which compound was present above IC50. Set-up: dose 25 mg/kg, route oral. In kind it is ADME, organism-based. The note with it: po. In short, it runs like this: as §1
The nature of data set [11]: In vivo antitumor efficacy peroral dose of 25 mg/kg expressed as duration for which compound was present above IC50. The note with it: po. On the set-up: dose 25 mg/kg, route oral. In kind it is ADME, organism-based. In short, it runs like this:
as §1

Data set [12] can be described thus: In vivo antitumor efficacy in nude mice 0-24 hr after intravenous dose of 25 mg/kg expressed as Area under the curve. To be noted: mouse. In kind it is ADME, organism-based. Set-up: time < 24 hr, dose 25 mg/kg, route intravenous. The method, boiled down: as §1
Data set [13] can be described thus: Oral bioavailability in mouse (nude) (dose 25 mg/kg i.v.). In kind it is ADME, organism-based. The note with it: in vivo.
Data set [14] deals with T1, Protein farnesyltransferase (Homo sapiens, UniProt P49354+P49356). Description: Inhibition of Farnesyltransferase from Ras-CVLS or Ras-CVLL in Cos-7 monkey kidney cells. In kind it is cell-based, Chlorocebus aethiops.
The nature of data set [15]: In vivo antitumor efficacy in nude mice by injecting a dose of 25 mg/kg, as HCl salt in saline solution, perorally and the total drug exposure was determined (0-24hr). In kind it is ADME, organism-based. On the set-up: time < 24 hr, dose 25 mg/kg, route oral. To be noted: mouse, po.
Data set [16] can be described thus: as §3. In kind it is ADME, organism-based. On the set-up: dose 25 mg/kg, route oral. The note with it: mouse. The source holds these as a separate data set.
The nature of data set [17]: In vivo antitumor efficacy in nude mice by injecting a dose of 25 mg/kg, as HCl salt in saline solution, iv and the serum half-life was determined. In kind it is ADME, organism-based. On the set-up: dose 25 mg/kg, route intravenous. The note with it: mouse.
For data set [18], the target named is T1, Protein farnesyltransferase. As to the kind of experiment: In vitro inhibition of farnesyltransferase farnesylation of the H-ras oncogene. In kind it is protein-complex assay.
Data set [19] relates to Mus musculus. As to the kind of experiment: In vivo antitumor efficacy in nude mice by injecting a dose of 25 mg/kg, as HCl salt in saline solution, perorally and the duration of action was reported. Set-up: dose 25 mg/kg, route oral. To be noted: po. In kind it is ADME, organism-based.
Data set [20] is described as follows: In vivo antitumor efficacy in nude mice by injecting a dose of 25 mg/kg, as HCl salt in saline solution, iv and the total drug exposure was determined. (0-24hr). In kind it is ADME, organism-based. Set-up: time < 24 hr, dose 25 mg/kg, route intravenous. The note with it: mouse.
Data set [21] can be described thus: Maximal plasma concentration in cynomolgus monkeys after 10 mg/kg oral dose. To be noted: cynomolgus monkey, plasma. Set-up: dose 10 mg/kg, route oral. In kind it is ADME, organism-based, Macaca fascicularis. The method, boiled down: as §1
In data set [22] the test system is Cynomolgus monkey. As to the kind of experiment: In vivo antitumor efficacy after peroral dose of 10 mg/kg in cynomolgus monkeys expressed as duration for which compound was present above IC50. In kind it is ADME, organism-based, Macaca fascicularis. Set-up: dose 10 mg/kg, route oral. The note with it: po. The method, boiled down:
as §1

Here are results for 4 compounds from ChEMBL document CHEMBL1131493, “Inhibitors of farnesyl protein transferase. 4-Amido, 4-carbamoyl, and 4-carboxamido derivatives of 1-(8-chloro-6,11-dihydro-5H-benzo[5,6]- cyclohepta[1,2-b]pyridin-11-yl)piperazine and 1-(3-bromo-8-chloro-6,11- dihydro-5H-benzo[5,6]cyclohepta[1,2-b]pyridin-11-yl)piperazine” (J Med Chem, 1998).

`O=C(Cc1cc[n+]([O-])cc1)N1CCN([C@H]2c3ccc(Cl)cc3CCc3cc(Br)cnc32)CC1`: the bioavailability in [1] stood at 100%. In addition, the Cmax amounted to 8 µM in data set [2] and 24.6 µM in [7]. In the data set on Mus musculus [3], this compound registered an AUC of 35300 ng·h/mL. Besides, in [4], the AUC at 24 h stood at 26100 ng·h/mL. In addition, the IC50 in data set [5] is above 76000 nM. The half-life in data set [6] is 1.9 h. Besides, the “Time above IC50” value is 24 h in the data set on Cynomolgus monkey [8] and 7 h with Mus musculus [10]. Besides, the AUC at 8 h in [9] is 58100 ng·h/mL.

Regarding `O=C(Cc1ccc[n+]([O-])c1)N1CCN(C2c3ccc(Cl)cc3CCc3cc(Br)cnc32)CC1` (centres undefined), the bioavailability in data set [1] is 100%. In addition, the figures for the AUC at 24 h in data set [4] and in data set [12] were 34800 ng·h/mL and 24000 ng·h/mL, respectively. The half-life in data set [6] is 1 h. Besides, the Cmax in data set [7] amounted to 45.4 µM. Also, in data set [11], the “Time above IC50” value worked out at 6 h.

In data set [13], `O=C(CC1CCNCC1)N1CCN(C2c3ccc(Cl)cc3CCc3cc(Br)cnc32)CC1` (centres undefined) gave a bioavailability of 65%. Besides, the IC50 is 170 nM in [14], above 38000 nM in data set [5] and 72 nM in data set [18]. The AUC at 24 h in [15] came out at 17600 ng·h/mL; in data set [20], 27200 ng·h/mL. Further, the Cmax in [16] is 3 µM. Further, the half-life in [17] was 2 h. Moreover, the “Time above IC50” value with Mus musculus [19] is 24 h.

In turn, `O=C(Cc1cc[n+]([O-])cc1)N1CCN(C2c3ccc(Cl)cc3C=Cc3cc(Br)cnc32)CC1` (centres undefined) showed an IC50 in data set [14] of 350 nM. The compound further registered a Cmax in data set [21] of 1.9 µM. In addition, in data set [12], the AUC at 24 h came to 11700 ng·h/mL. In the data set with Cynomolgus monkey [22], the “Time above IC50” value was 31 h.
